Reference: publication PMC11252922 (Proceedings of the National Academy of Sciences of the …, 2024)
Residue numbers refer to the chain shown, from its start. Where no end group is shown, it is not given here. The star is where a group is joined. Cbz = O=C(OCc1ccccc1)*

Columns and labels:
TG2 S3-2 Mut (E329A) = target: T1, TG2 S3-2 Mut (E329A) (Homo sapiens, UniProt P21980, E329A); assay: steady-state kinetic analysis with S3-2 mutant; format: biochemical; details: S3-2 (E329A) mutant, result in words
T1 sequence (P21980 1-687 E329A): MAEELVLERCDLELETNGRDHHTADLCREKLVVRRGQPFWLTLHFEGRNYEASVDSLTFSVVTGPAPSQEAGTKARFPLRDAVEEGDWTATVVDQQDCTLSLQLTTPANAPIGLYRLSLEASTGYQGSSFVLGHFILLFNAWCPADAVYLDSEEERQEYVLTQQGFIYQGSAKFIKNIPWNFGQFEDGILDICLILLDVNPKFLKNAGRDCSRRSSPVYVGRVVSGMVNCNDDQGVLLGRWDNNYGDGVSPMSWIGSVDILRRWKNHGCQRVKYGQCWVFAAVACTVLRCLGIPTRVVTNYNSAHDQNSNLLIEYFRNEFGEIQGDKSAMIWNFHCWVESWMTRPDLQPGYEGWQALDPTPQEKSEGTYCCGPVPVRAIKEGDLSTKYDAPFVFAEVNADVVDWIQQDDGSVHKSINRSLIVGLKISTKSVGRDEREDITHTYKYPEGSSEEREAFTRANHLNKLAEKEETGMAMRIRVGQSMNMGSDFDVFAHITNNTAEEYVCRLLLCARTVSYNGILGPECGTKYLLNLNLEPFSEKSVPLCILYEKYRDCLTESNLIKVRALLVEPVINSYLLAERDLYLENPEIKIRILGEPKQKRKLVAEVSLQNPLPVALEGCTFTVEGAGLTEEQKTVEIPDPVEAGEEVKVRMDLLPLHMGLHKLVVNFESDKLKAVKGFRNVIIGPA
Outline: (§1)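 N-terminally His-tagged human TG2, wild type or site-directed mutant, was expressed in E. coli BAP1 and purified by Ni-NTA, anion exchange and size exclusion. Steady-state deamidation was assayed at 1 μM enzyme with varying Gln-peptide substrate concentrations. Released NH4+ was coupled to glutamate dehydrogenase with 10 mM α-ketoglutarate and 500 μM NADH in 200 mM MOPS. Ca2+ was 5 mM unless otherwise varied.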

human TG2 = target: T2, human TG2 (Homo sapiens, UniProt P21980); assay: kinetic analysis of irreversible inhibitors using 1 as the TG2 substrate; format: biochemical; details: KM of substrate 1 used in the inhibitor analysis (Fig. 1D legend)
T2 sequence (P21980 1-687): T1 sequence (P21980 1-687 E329A) with A329E
Outline: as §1

Row | catalytic activity of S3-2 mutant against the substrate (TG2 S3-2 Mut (E329A)) | Km (human TG2) [µM] | Substance
1 | barely detectable | 175 | AcPQLPF [Compound 1]
2 | negligible |  | Cbz-Gln-Gly [ZQG, reference compound]
